Values after ≈ are worked out from the molar mass of the structure shown. One block for each compound: values may come before it. Active and inactive are the calls of the source. The calls are words filed in the database; no cut-off is given here.
Tests used:
[1] = system: Escherichia coli; assay: Antibacterial activity against Escherichia coli K-12 W3110 infected in mouse assessed as reduction of bacterial level in blood at 100 to 300 ug, ip administered 15 mins and 12 hrs postinfection relative to control; assay type: functional, K-12 substr. W3110
How it was run: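 E. coli K-12 W3110 was grown in LB broth for the inoculum and injected intraperitoneally into groups of 3–7 mice. Conjugates were given ip at 15 min and 12 h postinfection (10–300 μg per dose), with water or scrambled-sequence conjugate as controls. Blood drawn at 2, 6, 12, 24 and 48 h was diluted and plated on LB for CFU counts. Survival was followed by Kaplan-Meier, and log CFU was compared by ANOVA with Tukey-Kramer.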

[2] = system: Escherichia coli; assay: Antibacterial activity against Escherichia coli K-12 W3110 infected in mouse assessed as reduction of bacterial level in blood at 30 ug, ip administered 15 mins and 12 hrs postinfection measured after 2 hrs post dose relative to control; assay type: functional
How it was run: (§1)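 Mice in groups of 3–7 were infected intraperitoneally with E. coli W3110 from an LB culture. They were dosed ip with 10–300 μg per dose at 15 min and 12 h postinfection. Controls were water or scrambled-sequence PPMO. Blood was taken at 2, 6, 12, 24 and 48 h, diluted and plated on LB for CFU/ml. Log CFU was compared by one-way ANOVA with Tukey-Kramer; mean ± SD.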

[3] = system: Escherichia coli; assay: Antibacterial activity against Escherichia coli K-12 W3110 infected in mouse assessed as increase of mouse survival at 30 ug, ip administered 15 mins and 12 hrs postinfection; assay type: functional, organism-based; conditions: K-12 substr. W3110
How it was run: (§2)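 Mice in groups of 3–7 were infected intraperitoneally with E. coli W3110 from an LB culture. They were treated ip at 15 min and 12 h postinfection with 10, 30, 100 or 300 μg per dose; 300 μg is noted as ~15 mg/kg. Controls were water or scrambled-sequence PPMO. Survival was followed to 48 h and analysed by the Kaplan-Meier method.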

[4] = system: Escherichia coli; assay: Antibacterial activity against Escherichia coli K-12 W3110 by microdilution method; assay type: functional; conditions: K-12 substr. W3110
[5] = system: Escherichia coli; assay: Antibacterial activity against Escherichia coli K-12 W3110 infected in mouse assessed as reduction of bacterial level in blood at 100 ug, ip administered 15 mins and 12 hrs postinfection measured after 12 hrs post dose relative to control; assay type: functional, K-12 substr. W3110; how it was run: as §1
[6] = system: Escherichia coli; assay: Antibacterial activity against Escherichia coli K-12 W3110 infected in mouse assessed as increase of mouse survival at 10 ug, ip administered 15 mins and 12 hrs postinfection; assay type: functional, organism-based; conditions: K-12 substr. W3110, filed as antagonist; how it was run: as §2
[7] = system: Escherichia coli; assay: Antibacterial activity against Escherichia coli K-12 W3110 infected in mouse assessed as reduction of bacterial level in blood at 300 ug, ip administered 15 mins and 12 hrs postinfection measured after 12 hrs post dose relative to control; assay type: functional, K-12 substr. W3110; how it was run: as §1
[8] = system: Escherichia coli; assay: Antibacterial activity against Escherichia coli K-12 W3110 infected in mouse assessed as increase of mouse survival at 30 to 300 ug, ip administered 15 mins and 12 hrs postinfection; assay type: functional, organism-based; conditions: K-12 substr. W3110; how it was run: as §2
[9] = system: Escherichia coli; assay: Ratio of compound MIC to ampicillin MIC for Escherichia coli K-12 W3110; assay type: functional, K-12 substr. W3110

Structure (SMILES): CC1(C)S[C@@H]2[C@H](NC(=O)[C@H](N)c3ccccc3)C(=O)N2[C@H]1C(=O)O [AMPICILLIN]
log10cfu [1]: 3 | Activity ([2]; K-12 substr. W3110): inactive | Activity [3]: inactive

Structure (SMILES): Cc1cn([C@H]2CN(P(=O)(OC[C@@H]3CN(P(=O)(OC[C@@H]4CN(P(=O)(OC[C@@H]5CN(P(=O)(OC[C@@H]6CN(P(=O)(OC[C@@H]7CN(P(=O)(OC[C@@H]8CN(P(=O)(OC[C@@H]9CN(P(=O)(OC[C@@H]%10CNC[C@H](n%11cnc%12c(=O)[nH]c(N)nc%12%11)O%10)N(C)C)C[C@H](n%10cc(C)c(=O)[nH]c%10=O)O9)N(C)C)C[C@H](n9cnc%10c(=O)[nH]c(N)nc%109)O8)N(C)C)C[C@H](n8cnc9c(N)ncnc98)O7)N(C)C)C[C@H](n7cc(C)c(=O)[nH]c7=O)O6)N(C)C)C[C@H](n6cnc7c(N)ncnc76)O5)N(C)C)C[C@H](n5cnc6c(=O)[nH]c(N)nc65)O4)N(C)C)C[C@H](n4ccc(N)nc4=O)O3)N(C)C)C[C@@H](COP(=O)(N(C)C)N3C[C@@H](COP(=O)(N(C)C)N4C[C@@H](COP(=O)(N(C)C)N5CCN(C(=O)CCNC(=O)CCCCCNC(=O)[C@H](CCCNC(=N)N)NC(=O)CCCCNC(=O)[C@H](CCCNC(=N)N)NC(=O)[C@H](CCCNC(=N)N)NC(=O)CCCCNC(=O)[C@H](CCCNC(=N)N)NC(=O)[C@H](CCCNC(=N)N)NC(=O)CCCCNC(=O)[C@H](CCCNC(=N)N)NC(=O)[C@H](CCCNC(=N)N)NC(=O)CCCCNC(=O)[C@@H](N)CCCNC(=N)N)CC5)O[C@@H](n5ccc(N)nc5=O)C4)O[C@@H](n4cc(C)c(=O)[nH]c4=O)C3)O2)c(=O)[nH]c1=O (stereo partly drawn)
Activity [2]: 98% | MIC [4]: 1.25 µM (≈ 7.02 µg/mL) | log10cfu [5]: 2.5 | Activity [6]: Antagonist | log10cfu [7]: 2.5 | Activity [8]: Active

Structure (SMILES): Cc1cn([C@H]2CN(P(=O)(OC[C@@H]3CN(P(=O)(OC[C@@H]4CN(P(=O)(OC[C@@H]5CN(P(=O)(OC[C@@H]6CN(P(=O)(OC[C@@H]7CN(P(=O)(OC[C@@H]8CN(P(=O)(OC[C@@H]9CN(P(=O)(OC[C@@H]%10CNC[C@H](n%11cnc%12c(=O)[nH]c(N)nc%12%11)O%10)N(C)C)C[C@H](n%10cc(C)c(=O)[nH]c%10=O)O9)N(C)C)C[C@H](n9cnc%10c(=O)[nH]c(N)nc%109)O8)N(C)C)C[C@H](n8cnc9c(N)ncnc98)O7)N(C)C)C[C@H](n7cc(C)c(=O)[nH]c7=O)O6)N(C)C)C[C@H](n6cnc7c(N)ncnc76)O5)N(C)C)C[C@H](n5cnc6c(=O)[nH]c(N)nc65)O4)N(C)C)C[C@H](n4ccc(N)nc4=O)O3)N(C)C)C[C@@H](COP(=O)(N(C)C)N3C[C@@H](COP(=O)(N(C)C)N4C[C@@H](COP(=O)(N(C)C)N5CCN(C(=O)CCNC(=O)CCCCCNC(=O)[C@@H](N)CCCNC(=O)CCCCCNC(=O)[C@@H](N)CCCNC(=O)[C@@H](N)CCCNC(=O)CCCCCNC(=O)[C@@H](N)CCCNC(=O)[C@@H](N)CCCNC(=O)CCCCCNC(=O)[C@@H](N)CCCNC(=O)[C@@H](N)CCCNC(=O)CCCCCNC(=O)[C@@H](N)CCCN)CC5)O[C@@H](n5ccc(N)nc5=O)C4)O[C@@H](n4cc(C)c(=O)[nH]c4=O)C3)O2)c(=O)[nH]c1=O (stereo partly drawn)
MIC [4]: 10 µM (≈ 53.3 µg/mL)

Further compounds by falling MIC [4], results first:

MIC [4]: 20 µM (≈ 108 µg/mL)
Structure (SMILES): Cc1cn([C@H]2CN(P(=O)(OC[C@@H]3CN(P(=O)(OC[C@@H]4CN(P(=O)(OC[C@@H]5CN(P(=O)(OC[C@@H]6CN(P(=O)(OC[C@@H]7CN(P(=O)(OC[C@@H]8CN(P(=O)(OC[C@@H]9CN(P(=O)(OC[C@@H]%10CNC[C@H](n%11cnc%12c(=O)[nH]c(N)nc%12%11)O%10)N(C)C)C[C@H](n%10cc(C)c(=O)[nH]c%10=O)O9)N(C)C)C[C@H](n9cnc%10c(=O)[nH]c(N)nc%109)O8)N(C)C)C[C@H](n8cnc9c(N)ncnc98)O7)N(C)C)C[C@H](n7cc(C)c(=O)[nH]c7=O)O6)N(C)C)C[C@H](n6cnc7c(N)ncnc76)O5)N(C)C)C[C@H](n5cnc6c(=O)[nH]c(N)nc65)O4)N(C)C)C[C@H](n4ccc(N)nc4=O)O3)N(C)C)C[C@@H](COP(=O)(N(C)C)N3C[C@@H](COP(=O)(N(C)C)N4C[C@@H](COP(=O)(N(C)C)N5CCN(C(=O)CCNC(=O)CCCCCNC(=O)[C@H](CCCCN)NC(=O)CCCCNC(=O)[C@H](CCCCN)NC(=O)[C@H](CCCCN)NC(=O)CCCCNC(=O)[C@H](CCCCN)NC(=O)[C@H](CCCCN)NC(=O)CCCCNC(=O)[C@H](CCCCN)NC(=O)[C@H](CCCCN)NC(=O)CCCCNC(=O)[C@@H](N)CCCCN)CC5)O[C@@H](n5ccc(N)nc5=O)C4)O[C@@H](n4cc(C)c(=O)[nH]c4=O)C3)O2)c(=O)[nH]c1=O (stereo partly drawn)

MIC [4]: 2.5 µM (≈ 13.3 µg/mL)
Structure (SMILES): Cc1cn([C@H]2CN(P(=O)(OC[C@@H]3CN(P(=O)(OC[C@@H]4CN(P(=O)(OC[C@@H]5CN(P(=O)(OC[C@@H]6CN(P(=O)(OC[C@@H]7CN(P(=O)(OC[C@@H]8CN(P(=O)(OC[C@@H]9CN(P(=O)(OC[C@@H]%10CNC[C@H](n%11cnc%12c(=O)[nH]c(N)nc%12%11)O%10)N(C)C)C[C@H](n%10cc(C)c(=O)[nH]c%10=O)O9)N(C)C)C[C@H](n9cnc%10c(=O)[nH]c(N)nc%109)O8)N(C)C)C[C@H](n8cnc9c(N)ncnc98)O7)N(C)C)C[C@H](n7cc(C)c(=O)[nH]c7=O)O6)N(C)C)C[C@H](n6cnc7c(N)ncnc76)O5)N(C)C)C[C@H](n5cnc6c(=O)[nH]c(N)nc65)O4)N(C)C)C[C@H](n4ccc(N)nc4=O)O3)N(C)C)C[C@@H](COP(=O)(N(C)C)N3C[C@@H](COP(=O)(N(C)C)N4C[C@@H](COP(=O)(N(C)C)N5CCN(C(=O)CCNC(=O)CCCCCNC(=O)[C@H](Cc6ccccc6)NC(=O)[C@H](Cc6ccccc6)NC(=O)[C@H](CCCNC(=N)N)NC(=O)[C@H](Cc6ccccc6)NC(=O)[C@H](Cc6ccccc6)NC(=O)[C@H](CCCNC(=N)N)NC(=O)[C@H](Cc6ccccc6)NC(=O)[C@H](Cc6ccccc6)NC(=O)[C@@H](N)CCCNC(=N)N)CC5)O[C@@H](n5ccc(N)nc5=O)C4)O[C@@H](n4cc(C)c(=O)[nH]c4=O)C3)O2)c(=O)[nH]c1=O (stereo partly drawn)
Ratio [9]: 2.5
